In the library only some 8.4% were active in any assay of this set; here they are far more common.
Cav32 inh = blocks human Cav3.2 T-type calcium channel; O95180; B-score at 10 µM; 100,000 tested, 4% active; Cav3.2-expressing cells, Fluo-4 calcium fluorescence FDSS; stronger effect = lower value;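 active = single-dose well whose peak fluorescence ratio is a statistical outlier from its plate by either plate-standardised score or position-corrected B-score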
PostGolgi yeast = growth inhibition of a yeast mutant, post-Golgi transport screen | post-Golgi transport phenotypic cell assay | inhibition, % at 10 µM | 98,000 tested, 0.9% active | AID 739;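 also: yeast cells grown in 1536-well plates; yeast grown about 18 h at 30C before absorbance read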
Ecoli tolC = E. coli tolC mutant growth inhibition | E. coli BW25113 tolC mutant growth, OD615 | growth inhibition, % at 10 µM (by protocol) | 65,000 tested, 2.2% active;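 active = growth inhibition at or above a cutoff equal to the mean over every tested compound plus 3 SD, cut at about 60% in these data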;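 also: growth measured after 20 h incubation at 37 °C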
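Test system: tolC-deleted E. coli BW25113; medium: LB with kanamycin 50 µg/mL; compound: single-point testing at 10 µM; incubation: 20 h compound exposure of bacteria at 37 °C; signal: OD at 615 nm; evaluation: growth inhibition in percent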
Ecoli WT expand = growth inhibitors of E. coli BW25113 wild type | OD600 absorbance | growth inhibition, % at 100 µM | 98,000 tested, 0.15% active | AID 710;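 active = growth inhibition above about 50% at one test dose, limit read from the data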;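 also: growth measured after 20 h incubation at 37 °C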
PostGolgi ctrl = yeast control strain growth, post-Golgi counter-screen; efflux-deficient yeast background strain, growth absorbance A615, 16 h; inhibition, % at 10 µM; 98,000 tested, 5% active; AID 738
Active calls of the source: *; nt = not tested or not shown. Rule as the data show it, unless noted: active = inhibition above about 30%; inactive = the rest.

SMILES	Cav32 inh	PostGolgi yeast	Ecoli tolC	Ecoli WT expand	PostGolgi ctrl
CC(=O)Oc1c(Cl)cc(Cl)cc1/C=C/c1ccc2ccccc2n1	0.58	-5	nt	-12	54*
O=C1CN(C(=O)c2ccco2)C(c2ccccc2)c2cc(Cl)ccc2N1 (configuration not stated)	-0.39	6	6	1	5
NC(=O)C1=C[C@H](c2ccc(C(F)(F)F)cc2)C[C@H](OCCCCO)O1	0.92	nt	nt	nt	nt
COc1ccc(CCNc2oc(COc3ccccc3)nc2C#N)cc1	nt	2	10	-11	8
COC(=O)Nc1ccc(S(=O)(=O)N2CCCc3ccccc32)cc1	-6.1*	18	23	-3	11
O=C(NCc1ccccc1)N1CCN(c2ccccc2F)CC1	-0.88	4	-6	-10	31*
O=C1OCCN1c1c(-c2ccccc2)c(N2CCOCC2)nc2ccccc12	-0.44	nt	nt	nt	nt
O=C(CN1CCc2ccccc2C1)Nc1ccccc1N1CCCCCC1	-3.3*	1	43	-22	13
CCOC(=O)C(C(=O)OCC)C1CCS(=O)(=O)C1 (configuration not stated)	0.29	nt	nt	nt	nt
CC(c1nnnn1C(C)(C)C)N(Cc1cccnc1)Cc1ccccc1Cl (configuration not stated)	-0.78	17	nt	9	32*
O=C(CCN1C(=O)COc2ccccc21)NCCCN1CCc2ccccc2C1	1	-4	nt	7	13
c1ccc(-c2nc(NCc3ccco3)c3ccccc3n2)nc1	1.6	8	83*	20	4
O/N=C(\c1ccc(Cl)cc1Cl)c1ncc(C(F)(F)F)cc1Cl	-6.8*	0	nt	5	59*
Fc1ccc(NC(=S)Nc2ccc(F)c(Cl)c2)cc1Cl	-4.1*	72*	nt	89*	65*
O=C(c1cc2c(=O)oc3ccccc3c2s1)N1CCN(c2ncccn2)CC1	nt	nt	-4	nt	nt
COc1ccc(-c2csc(Cc3nnc4n3CCCCC4)n2)cc1	-0.26	13	-2	11	-4
CCOC(=O)N1CCN(CC(=O)Nc2ccc(Oc3ccccc3)cc2)CC1	-0.066	4	nt	2	32*
COc1ccc(S(=O)(=O)Nc2cc3c4c(oc3c3ccccc23)CC(C)(C)CC4=O)cc1	0.32	-14	nt	-8	13
O=c1c2c3c(sc2nc2n1CCCCC2)CCCC3	-0.49	-14	23	-9	31*
Cc1ccc(S(=O)(=O)NC2=C(N3CCN(Cc4ccccc4)CC3)C(=O)c3ccccc3C2=O)cc1	nt	0	nt	-13	46*
CN(Cc1ccccc1)c1nc2c(c(=O)[nH]c(=O)n2C)n1C	0.41	nt	-29	nt	nt
O=C(NCCNS(=O)(=O)c1cccc(C(F)(F)F)c1)c1cc(OCC(F)(F)F)ccc1OCC(F)(F)F	-0.0059	-4	nt	-2	2
CC(C)C(=O)NC(=S)Nc1ccc(S(=O)(=O)N(C)Cc2ccccc2)cc1	-5.7*	6	nt	-5	10
CCCCS(=O)CC(COc1ccc(Cl)cc1)OC(=O)c1ccccc1 (configuration not stated)	-3.5	-4	35	-12	42*
CCCCCN(C(=O)CN(C)Cc1ccc(OC)cc1OC)c1c(N)n(CCCC)c(=O)[nH]c1=O	-0.07	2	nt	6	3
SMILES	Cav32 inh	PostGolgi yeast	Ecoli tolC	Ecoli WT expand	PostGolgi ctrl
O=c1[nH]c2ccccc2n2c(-c3ccncc3)nnc12	0.67	-3	nt	5	0
Oc1ccccc1-c1nc(NCc2ccco2)c2ccccc2n1	-0.06	-3	13	2	2
Cc1ccc(C(=O)CC(=O)c2cc(Cl)ccc2O)cc1	0.97	4	nt	-14	33*
COc1ccc(C(C(=O)NC2CCCCC2)N(Cc2cccs2)C(=O)Cc2c[nH]c3ccccc23)cc1OC (configuration not stated)	-3.4	-4	nt	-2	2
COCCNc1nc2c(c(=O)n(Cc3ccc(OC)cc3)c(=O)n2C)n1C	-0.21	6	19	1	-6
CCCn1c(-c2cccnc2Cl)nc2cc(Cl)c(Cl)cc21	-0.9	-14	nt	1	43*
O=C(NCc1ccc2c(c1)OCO2)c1ccc(CN2CCc3ccccc3C2)cc1	-5.3*	7	nt	1	-2
O=C(c1ccc(COc2ccccc2Br)o1)N1CCCCCC1	-1.7	-1	61*	-5	38*
CC(=O)Nc1ccc(S(=O)(=O)NCCSCc2c(Cl)cccc2Cl)cc1	-5.1*	3	nt	-4	11
c1ccc(-c2ccc(C3=Nn4c(Cn5nnc6ccccc65)nnc4SC3)cc2)cc1	0.29	4	nt	-11	36*
CCOC(=O)Cn1nnc2c(sc3nc4c(c(-c5ccc(Cl)cc5)c32)CCC4)c1=O	-2.3	-5	nt	-18	34*
Cn1c(=O)c2nc(-c3ccccc3)oc2c2ccccc21	-1.9	9	37	-9	61*
CC1CC(C)CN(S(=O)(=O)c2ccc(C(=O)Nc3sccc3C(N)=O)cc2)C1 (configuration not stated)	-1.1	-2	nt	-11	26
CCOC(=O)Cn1nnnc1C(CC)N(Cc1cccs1)Cc1cc2ccc(OC)cc2[nH]c1=O (configuration not stated)	-3.7*	-9	53	-16	13
N#CN=C1SCCS1	-4.5*	9	-8	3	7
CCn1cc(C(=O)NC2CCC(C)CC2)c(=O)c2cc(S(=O)(=O)N3CCCCC3)ccc21 (configuration not stated)	-7.2*	-11	57	-10	11
C#CCNC(=O)/C=C/c1ccc(OC)cc1	0.26	nt	nt	nt	nt
O=C(Nc1ccc(O)cc1)c1ccc(C(=O)c2ccccc2)o1	-0.31	3	-3	-4	0
CCN(CC)S(=O)(=O)c1ccc(NCc2ccccc2)nc1	0.2	-4	-11	1	38*
CCc1nc(N2CCC(C)CC2)c2oc3ccccc3c2n1	-0.16	-5	100*	2	26
Cc1ccc(C)c(N(CC(=O)NC2CCCC2)C(=O)c2cc3cc4cc(C)ccc4nc3s2)c1	-1.6	1	nt	-13	-5
CCC(=O)Nc1c(-c2cccs2)c(=O)c2ccccc2n1C	-0.56	-1	-15	-20	4
O=C(CCC1COc2ccccc2O1)NCC1COc2ccccc2O1 (configuration not stated)	-9.6*	1	18	0	18
CN1CCN(C(=O)C2=C[C@@H](C(C)(C)C)C[C@@H](OCc3ccc(CO)cc3)O2)CC1	0.39	nt	nt	nt	nt
CCCc1cc(-c2n[nH]c(=S)n2C(C)c2ccccc2)cs1 (configuration not stated)	-4.6*	-4	nt	6	42*
SMILES	Cav32 inh	PostGolgi yeast	Ecoli tolC	Ecoli WT expand	PostGolgi ctrl
Cc1cccc(N2CCN(C(=O)NCc3ccc(Cl)cc3)CC2)c1	-9.6*	nt	nt	nt	nt
CCN(CC)S(=O)(=O)c1ccc2oc(C(=O)NCc3ccc(F)cc3)c(C)c2c1	-6.8*	0	44	-8	23
COc1ccc(N2CCN(c3oc(COc4ccccc4Cl)nc3C#N)CC2)cc1	-2.3	-8	34	-36	7
O=C(NC1CCCCC1)C(c1ccco1)N(Cc1cccnc1)C(=O)C1COc2ccccc2O1 (configuration not stated)	-0.59	7	13	-1	30*
COc1cccc(/C(C#N)=C/c2c(-c3ccc(Cl)cc3)nc3c(C)cccn23)c1	-3.4	7	nt	-13	49*
O=C(NC1CCCCCC1)c1ccc(CN2CCOCC2)cc1	nt	22	nt	3	15
COC(=O)CN1C(=O)S/C(=C/c2ccc(N3CCCCC3)o2)C1=O	-7.9*	-6	nt	2	-1

Screening results as filed in PubChem BioAssay.
